Data as given in ChEMBL document CHEMBL1795234, “Practical synthesis, anticonvulsant, and antimicrobial activity of N-allyl and N-propargyl di(indolyl)indolin-2-ones” (2011).

Tests used:
Type in all cases: functional
Escherichia coli = test: Antibacterial activity against Escherichia coli K12 at 20 ug/ml after 24 hrs by cup plate method; conditions: K-12, 24 h, read-out: IZ
Outline: (§1)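 Cup-plate (well diffusion) on Mueller-Hinton agar; compounds at 20 µg/mL in methanol, 20 µL per well; one well with 20 µL methanol as solvent control; Amikacin standard run alike. Held in refrigerator 1 h for diffusion, then incubated 24 h at 37 °C; zone of inhibition around cup measured.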

Mus musculus [1] = test: Anticonvulsant activity against maximum electric shock-induced seizure in Swiss albino mouse assessed as time spent in tonic clonus phase at 20 mg/kg, ip administered 30 mins before seizure induction by electroconvulsiometer analysis; conditions: route intraperitoneal
Outline: (§2)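 Inbred Swiss albino mice, both sexes, 25–30 g, 7-day adaptation, groups of 5, each used once, tested 10:00–16:00. Compound suspended in 0.5% Tween 80, 20 mg/kg ip 30 min before maximal electroshock; vehicle control group and ip phenytoin 20 mg/kg standard. Seconds spent in flexion, extensor and clonus phases recorded, mean ± SEM.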

Staphylococcus aureus = test: Antibacterial activity against methicillin-sensitive Staphylococcus aureus 22 at 20 ug/ml after 24 hrs by cup plate method; conditions: Staphylococcus aureus, 22, 24 h; read-out: IZ; outline: as §1
Mus musculus [2] = test: Anticonvulsant activity against maximum electric shock-induced seizure in Swiss albino mouse assessed as time spent in tonic flexion phase at 20 mg/kg, ip administered 30 mins before seizure induction by electroconvulsiometer analysis; conditions: route intraperitoneal; outline: as §2
Candida albicans = test: Antifungal activity against Candida albicans ATCC 10231 at 20 ug/ml after 24 hrs by cup plate method; conditions: ATCC 10231, 24 h, read-out: IZ
Outline: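 C. albicans spores inoculated into lukewarm Sabouraud dextrose agar (pH 5.4, autoclaved 121 °C 15 min) and poured; cups filled with compound at 20 µg/mL, methanol solvent control, Ketoconazole standard. Kept refrigerated 1 h for diffusion, then incubated 24 h at 28 °C; zone of inhibition read.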

Mus musculus [3] = test: Anticonvulsant activity against maximum electric shock-induced seizure in Swiss albino mouse assessed as time spent in tonic extensor phase at 20 mg/kg, ip administered 30 mins before seizure induction by electroconvulsiometer analysis; conditions: route intraperitoneal; outline: as §2

SMILES | zone of inhibition at 20 µg/mL (Escherichia coli) [mm] | Time (Mus musculus [1]) [s] | zone of inhibition at 20 µg/mL (Staphylococcus aureus) [mm] | Time (Mus musculus [2]) [s] | zone of inhibition at 20 µg/mL (Candida albicans) [mm] | Time (Mus musculus [3]) [s]
C=CCn1cc(C2(c3cn(CC=C)c4ccccc34)C(=O)Nc3ccccc32)c2ccccc21 | 12 | 3.6 | 12 | 5.8 | 11 | 48
C=CCn1cc(C2(c3cn(CC=C)c4ccccc34)C(=O)Nc3ccc([N+](=O)[O-])cc32)c2ccccc21 | 10 | 3.4 | 10 | 4.8 | 15 | 39.2
C=CCn1cc(C2(c3cn(CC=C)c4ccc(OC)cc34)C(=O)Nc3ccccc32)c2cc(OC)ccc21 | 10 | 3.2 | 12 | 4.8 | 14 | 31.8
C=CCn1cc(C2(c3cn(CC=C)c4ccc(OC)cc34)C(=O)Nc3ccc(Cl)cc32)c2cc(OC)ccc21 | 11 | 3.4 | 10 | 5.8 | 10 | 31.6
C=CCn1cc(C2(c3cn(CC=C)c4ccc(OC)cc34)C(=O)Nc3ccc(Br)cc32)c2cc(OC)ccc21 | 14 | 3.4 | 15 | 4.8 | 14 | 39.2
C=CCn1cc(C2(c3cn(CC=C)c4ccc(OC)cc34)C(=O)N(CC(=O)OCC)c3ccccc32)c2cc(OC)ccc21 | 14 | 3.4 | 12 | 4.8 | 10 | 31.6
O=C1Nc2ccccc2C1(c1cn(C/C=C/c2ccccc2)c2ccccc12)c1cn(C/C=C/c2ccccc2)c2ccccc12 | 14 | 3.6 | 10 | 4.8 | 13 | 39.6
CC(C)=CCn1cc(C2(c3cn(CC=C(C)C)c4ccc(Br)cc34)C(=O)Nc3ccccc32)c2cc(Br)ccc21 | 12 | 3.4 | 14 | 4.8 | 12 | 39.6
C#CCN1C(=O)C(c2cn(CC=C(C)C)c3ccc(Br)cc23)(c2cn(CC=C(C)C)c3ccc(Br)cc23)c2ccccc21 | 15 | 2.8 | 15 | 5.4 | 10 | 31.6
C#CCn1cc(C2(c3cn(CC#C)c4ccccc34)C(=O)Nc3ccccc32)c2ccccc21 | 10 | 3.2 | 11 | 4.8 | 12 | 39.2
C#CCn1cc(C2(c3cn(CC#C)c4ccccc34)C(=O)N(Cc3ccccc3)c3ccccc32)c2ccccc21 | 17 | 3.2 | 15 | 4.8 | 13 | 39.2
C#CCN1C(=O)C(c2cn(CC#C)c3ccccc23)(c2cn(CC#C)c3ccccc23)c2ccccc21 | 10 | 3.6 | 10 | 5.4 | 12 | 31.8
C#CCn1c(C)c(C2(c3c(C)n(CC#C)c4ccccc34)C(=O)Nc3ccccc32)c2ccccc21 | 15 | 2.8 | 15 | 5.4 | 15 | 31.6
NCC[C@H](O)C(=O)N[C@@H]1C[C@H](N)[C@@H](O[C@H]2O[C@H](CN)[C@@H](O)[C@H](O)[C@H]2O)[C@H](O)[C@H]1O[C@H]1O[C@H](CO)[C@@H](O)[C@H](N)[C@H]1O [AMIKACIN] | 18 |  | 17 |  |  | 
CC(=O)N1CCN(c2ccc(OCC3COC(Cn4ccnc4)(c4ccc(Cl)cc4Cl)O3)cc2)CC1 (centres undefined) [KETOCONAZOLE] |  |  |  |  | 16 | 
O=C1NC(=O)C(c2ccccc2)(c2ccccc2)N1 [PHENYTOIN] |  | 3.4 |  | 5.6 |  | 43
